The record followed here is ChEMBL document CHEMBL1121464, “14-(Arylhydroxyamino)codeinones and derivatives as analgetics and antagonists” (1980).

Each structure is given as a SMILES string. Several values for one entry are separate records, joined by “and”; a condition that tells them apart may be missing. Equal values may be shown once. Activity calls are given as the source filed them.

Experiment [1] concerns Mus musculus. Nature of the experiment: Tested for antagonistic activity using Straub tail test in mice at 20 mg/kg upon subcutaneous administration; Inactive. The arrangement: dose 20 mg/kg. In kind it is functional, organism-based.
The species entered for experiment [2] is Mus musculus. Nature of the experiment: Maximum percent analgesia using tail flick test in mice. In kind it is functional. A digest of the protocol:
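Young male Swiss mice (ca. 35 g) restrained in cylinders, with the tail exposed to 54 °C water. Reaction time (shorter of a pair) taken pre-dose and every 15 min to 2 h. Naive non-responders under 2.2 s excluded; 5 s cutoff. Dosed ip at 20 mg/kg in propylene glycol or water, 9–11 mice per group. […] Analgesia defined as PRT >2.6 s; the value is the peak percentage of analgesic mice at any time point.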
(In general: Hot-plate and tail-flick tests time the reaction to a heat stimulus.)

In experiment [3] the test system is Mus musculus. The experiment in a line: Tested for analgesic activity using writhing test in mice at 20 mg/kg upon subcutaneous administration. Conditions: sc. It counts as functional. A general note: In writhing tests, fewer writhes than in controls are read as antinociception.
Experiment [4] deals with Mus musculus. The experiment in a line: Tested for antagonistic activity using Straub tail test in mice at 20 mg/kg upon subcutaneous administration. It counts as functional. Conditions: sc.
For experiment [5], the system named is Mus musculus. The experiment in a line: Tested for analgesic activity using writhing test in mice at 20 mg/kg upon subcutaneous administration; Inactive. It counts as functional, organism-based. Further details: dose 20 mg/kg.

Consider `CN1CC[C@]23c4c5ccc(O)c4O[C@H]2[C@@H](O)C=C[C@H]3[C@H]1C5` [MORPHINE], for which the ED50 result in the experiment on Mus musculus [1] was “inactive”. In the experiment listed under Mus musculus [2], this compound had an Analgesia of 80%. The median effective dose (ED50) with Mus musculus [3] turned out to be 0.26 mg/kg.

Turning to `COc1ccc2c3c1OC1C(=O)CCC4(Nc5ccccc5)C(C2)N(CC2CC2)CCC314` (centres undefined), the Analgesia in the experiment listed under Mus musculus [2] was determined as 10%. The figures for the ED50 in the experiment on Mus musculus [3] and in the experiment on Mus musculus [4] were ~40 mg/kg and ~10.5 mg/kg, respectively.

For the compound `COc1ccc2c3c1OC1C(=O)C=CC4(N(O)c5ccc(F)cc5)C(C2)N(CC2CC2)CCC314` (centres undefined), the Analgesia in the experiment listed under Mus musculus [2] is on record as 32%. Further, the 50% effective dose (ED50) with Mus musculus [3] is ~40 mg/kg; in the experiment with Mus musculus [4], 12 mg/kg.

In turn, `COc1ccc2c3c1OC1C(=O)C=CC4(N(O)c5ccc(F)cc5)C(C2)N(C)CCC314` (centres undefined) gave an Analgesia in the experiment listed under Mus musculus [2] of 30%. Moreover, the ED50 with Mus musculus [3] is 0.71 mg/kg; with Mus musculus [4], > 40 mg/kg.

`COc1ccc2c(c1O)C13CCN(CC4CC4)C(C2)C12C=CC(=O)C3ON2c1ccccc1` (centres undefined): the Analgesia in the experiment listed under Mus musculus [2] is reported as 20%. Further, the ED50 with Mus musculus [3] and with Mus musculus [4] was > 40 mg/kg in each case.

With `COc1ccc2c3c1OC1C(=O)C=CC4(N(O)c5ccccc5)C(C2)N(CC2CC2)CCC314` (centres undefined), the Analgesia in the experiment listed under Mus musculus [2] is recorded as 32%. In addition, the ED50 with Mus musculus [3] is > 40 mg/kg; in the experiment with Mus musculus [4], ~7 mg/kg.

With `COc1ccc2c3c1OC1C(=O)C=CC4(NO)C(C2)N(C)CCC314` (centres undefined), the Analgesia in the experiment filed under Mus musculus [2] was 10% and 20%. Also, the values for the median effective dose (ED50) in the experiment on Mus musculus [3] and with Mus musculus [4] were 5 mg/kg and > 20 mg/kg, respectively.

In the experiment listed under Mus musculus [2], `COc1ccc2c(c1O)C13CCN(C)C(C2)C12C=CC(=O)C3ON2c1ccccc1` (centres undefined) yielded an Analgesia of 50%. Moreover, the ED50 was 1.87 mg/kg in the experiment with Mus musculus [3] and > 40 mg/kg in the experiment on Mus musculus [4].

For the compound `COc1ccc2c3c1OC1C(=O)CCC4(Nc5ccc(F)cc5)C(C2)N(C)CCC314` (centres undefined), the Analgesia in the experiment filed under Mus musculus [2] is recorded as 10%. Also, the ED50 with Mus musculus [3] was 0.76 mg/kg; with Mus musculus [4] it was > 40 mg/kg.

Compound `COc1ccc2c3c1OC1C(=O)CCC4(Nc5ccccc5)C(C2)N(C)CCC314` (centres undefined) gave an Analgesia in the experiment listed under Mus musculus [2] of 10%. In addition, the median effective dose (ED50) was 1.04 mg/kg in the experiment on Mus musculus [3] and > 40 mg/kg with Mus musculus [4].

In the case of `COc1ccc2c(c1O)C13CCN(C)C(C2)C12C=CC(=O)C3ON2c1ccc(F)cc1` (centres undefined), the Analgesia in the experiment filed under Mus musculus [2] worked out at 90%. The ED50 in the experiment with Mus musculus [3] is 2.53 mg/kg; in the experiment on Mus musculus [4] it was > 40 mg/kg.

Take `COc1ccc2c3c1OC1C(=O)C=CC4(N(O)c5ccccc5)C(C2)N(C)CCC314` (centres undefined): in the experiment listed under Mus musculus [2], the Analgesia amounted to 20%. The median effective dose (ED50) is 1.45 mg/kg with Mus musculus [3] and > 20 mg/kg with Mus musculus [4].

`C=CCN1CC[C@]23c4c5ccc(O)c4O[C@H]2C(=O)CC[C@@]3(O)[C@H]1C5` [NALOXONE]: in the experiment on Mus musculus [5], the ED50 result was “inactive”. For the same compound, in the experiment listed under Mus musculus [2], the Analgesia amounted to 32%.

As to `COc1ccc2c3c1OC1C(=O)CCC4(Nc5ccc(F)cc5)C(C2)N(CC2CC2)CCC314` (centres undefined), in the experiment listed under Mus musculus [2], the Analgesia was 32%. Moreover, the figures for the ED50 in the experiment with Mus musculus [3] and with Mus musculus [4] were ~25 mg/kg and ~5 mg/kg, respectively.

For `COc1ccc2c(c1O)C13CCN(CC4CC4)C(C2)C12C=CC(=O)C3ON2c1ccc(F)cc1` (centres undefined), in the experiment filed under Mus musculus [2], the Analgesia is 20%. Moreover, the ED50 is ~31 mg/kg in the experiment on Mus musculus [3] and > 40 mg/kg with Mus musculus [4].

One may read the ED50 as the dose at which the effect has come halfway, by size or by number of responders.
